Screening results: PubChem, Broad Institute
Only a selection was taken, and hits are over-represented in it overall.
INS-1E ATP HTS = rescue of cytokine-induced death in INS-1E beta cells. INS-1E cytokine-induced death, ATP luminescence, 48 h; normalised: neutral wells 0, positive control 100. protection from cytokine-induced ATP loss, % at 10 µM. 0.1% of 20,000 active. AID 488910;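 active means mean replicate protection from cytokine-induced ATP loss at least 50% and at least 75% of replicates each reaching 50%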
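Test system: INS-1E rat cells | Quantity: 8000 cells per well | Medium: Phenol-red-free RPMI with 5% fetal bovine serum | Reagent: Cytokine cocktail of IFN-γ, TNF-α and IL-1β | Doses: One compound concentration, pin transfer | Timing: 48 h co-treatment, 10 min post-lysis read | Technique: Luminescent ATP assay (CellTiter-Glo)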
T cruzi HTS = intracellular Trypanosoma cruzi inhibition; AID 651903; 4.9% of 22,000 active; intracellular Trypanosoma cruzi in host cells, plate reader; activity score (inhibition), % at 5.01 µM; in the data active means activity score above about 55%;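 further: parasites and compound incubated about four days before reading; 0% = median of neutral control wells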
A1 apoptosis 2 = compounds inhibiting A1, read as caspase activation; MEF A1-2A-BIM cells, caspase-Glo luminescence, 3 h; percent of clofoctol response, DMSO zero; caspase activation, % (test concentration not listed); 24,000 tested, under 10 active; AID 2465; in the data active means caspase activation above about 5.9%
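system = A1-2A-BIM-expressing MEF cells | quantity = 2500 MEF cells/well | dosing = 50 nL compound per well, pinned | schedule = overnight cell settling, then 3 h compound exposure, 37 °C | signal = luminescence from DEVD-luciferin Caspase-Glo reagent, 1:1 in 50 mM HEPES, 1 h RT | read-out = Caspase-3/7 activation, seen as rise in luminescence signal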
* marks the source's active call; other numbers are inactive results; x = not tested or not shown.

SMILES	INS-1E ATP HTS	T cruzi HTS	A1 apoptosis 2
O=C(N/N=C/c1ccc(F)c(Oc2ccccc2)c1)c1ccccc1O	0	-3	-5
C[C@H]1CN([C@@H](C)CO)C(=O)Cc2cc(NC(=O)Nc3cccc4ccccc34)ccc2O[C@@H]1CN(C)CC1CCCCC1	-24	76*	-1
C[C@@H]1CN([C@H](C)CO)C(=O)Cc2cc(NC(=O)C3CCCCC3)ccc2O[C@@H]1CN(C)Cc1ccc(Cl)c(Cl)c1	-78	57*	x
C[C@H](CO)N1C[C@H](C)[C@H](CN(C)Cc2ccc(Oc3ccccc3)cc2)Oc2ccc(NC(=O)Nc3cccc4ccccc34)cc2CC1=O	-26	17	x
O=C(CCCCCCC(=O)Nc1ccccc1O)N/N=C/[C@@H](O)[C@H](O)[C@H](O)CO	-3	-1	1
COc1ccc(NC(=O)Nc2ccc3c(c2)CC(=O)N([C@@H](C)CO)C[C@@H](C)[C@@H](CN(C)Cc2ccc(Oc4ccccc4)cc2)O3)cc1	-12	60*	2
C[C@@H]1CN([C@H](C)CO)C(=O)Cc2cc(NS(=O)(=O)c3ccc(Cl)cc3)ccc2O[C@H]1CN(C)Cc1ccc(C(F)(F)F)cc1	-12	64*	0
Cc1noc(C)c1S(=O)(=O)Nc1cccc2c1O[C@@H](CN(C)Cc1ccc(C(=O)Nc3ccccc3N)cc1)[C@@H](C)CN([C@@H](C)CO)C2=O	-17	66*	-1
C[C@@H](O)[C@@H](O)[C@@H](O)C/C=N/NC(=O)c1ccccn1	22	-3	x
C[C@H](CO)N1C[C@H](C)[C@@H](CN(C)Cc2ccc(C(=O)Nc3ccccc3N)cc2)Oc2ccc(NC(=O)C3CC3)cc2CC1=O	x	x	0
COC(=O)CCCCCCC(=O)N/N=C/c1cc(Br)c(O)c(Br)c1	4	-17	1
C[C@H](CO)N1C[C@H](C)[C@H](CN(C)C(=O)Nc2ccc(F)cc2)Oc2ncc(C#Cc3ccc(F)cc3)cc2C1=O	x	26	x
O=C(N/N=C/c1ccc(O)c2ccccc12)c1ccccc1O	-19	-16	-7
C[C@H]1CN([C@@H](C)CO)C(=O)Cc2cc(NC(=O)Nc3cccc4ccccc34)ccc2O[C@H]1CN(C)Cc1ccccc1	-19	69*	0
C[C@H](CO)N1C[C@H](C)[C@H](CN(C)Cc2ccccc2)Oc2ccc(NC(=O)Nc3ccc(C(F)(F)F)cc3)cc2C1=O	x	32*	x
COc1ccc(S(=O)(=O)Nc2ccc3c(c2)CC(=O)N([C@H](C)CO)C[C@@H](C)[C@@H](CN(C)S(=O)(=O)c2ccc(Cl)cc2)O3)cc1	14	60*	1
C/C=C(C)\C=N\NC(=O)CCCCCCC(=O)Nc1ccccc1O	12	1	0
Cn1cc(/C=N/NC(=O)c2cccc(C(=O)NO)c2)c2ccccc21	-2	-2	1
C[C@@H]1CN([C@H](C)CO)C(=O)Cc2cc(NC(=O)CCCCCC(=O)Nc3ccccc3N)ccc2O[C@@H]1CN(C)C(=O)Nc1cccc2ccccc12	10	-37	1
Cc1noc(C)c1S(=O)(=O)Nc1ccc2c(c1)C(=O)N([C@H](C)CO)C[C@H](C)[C@@H](CN(C)C(=O)Nc1ccc(C(F)(F)F)cc1)OCCCC[C@H](C)O2	x	x	1
COc1ccc(CN(C)C[C@@H]2OCCCC[C@H](C)Oc3ccc(NC(=O)Nc4ccc(C(F)(F)F)cc4)cc3C(=O)N([C@@H](C)CO)C[C@H]2C)cc1	x	x	1
O=C(N/N=C/c1ccc(Br)o1)c1ccccc1O	6	-2	-4
CC(C)NC(=O)Nc1cccc2c1O[C@H](CN(C)Cc1ccc(C(=O)Nc3ccccc3N)cc1)[C@H](C)CN([C@@H](C)CO)C2=O	28	52	-1
O=C(CCCCC(=O)N/N=C/c1ccc(O)cc1)NO	1	-8	x
C=CCC/C=N/NC(=O)CCCCCCC(=O)O	0	-7	0
SMILES	INS-1E ATP HTS	T cruzi HTS	A1 apoptosis 2
O=C(N/N=C/c1ccc([N+](=O)[O-])c(O)c1)c1ccccc1O	-26	-9	x
C[C@H](CO)N1C[C@H](C)[C@H](CN(C)S(=O)(=O)c2ccc(F)cc2)Oc2ccc(NC(=O)Nc3ccc(C(F)(F)F)cc3)cc2C1=O	x	14	-2
C[C@H](CO)N1C[C@H](C)[C@H](CN(C)S(=O)(=O)c2cccs2)Oc2ncc(-c3cc4ccccc4o3)cc2C1=O	x	67*	0
COc1ccc(CN(C)C[C@H]2Oc3ccc(NS(=O)(=O)c4ccc(OC)cc4)cc3CC(=O)N([C@H](C)CO)C[C@H]2C)cc1	3	64*	0
C[C@H]1CN([C@@H](C)CO)C(=O)Cc2cc(NS(=O)(=O)c3ccc(Cl)cc3)ccc2O[C@H]1CN(C)Cc1ccc(Oc2ccccc2)cc1	-10	7	-1
C[C@H]1CN([C@@H](C)CO)C(=O)Cc2cc(N(C)C)ccc2O[C@H]1CN(C)Cc1ccc(Oc2ccccc2)cc1	-22	76*	x
C[C@@H]1CN([C@H](C)CO)C(=O)Cc2cc(NC(=O)C3CCCCC3)ccc2O[C@H]1CN(C)Cc1ccc(Cl)c(Cl)c1	-31	50	x
COc1ccc(S(=O)(=O)N(C)C[C@H]2Oc3ccc(NS(=O)(=O)c4ccc(Cl)cc4)cc3CC(=O)N([C@H](C)CO)C[C@@H]2C)cc1	x	x	0
OCC1CC(c2ccccc2)=NO1 (stereo not given)	x	x	-1
Cc1ccc(O)c(/C=N/NC(=O)c2cccc(C(=O)NO)c2)c1	-2	-45	-1
COc1ccc(NC(=O)Nc2ccc3c(c2)CC(=O)N([C@H](C)CO)C[C@@H](C)[C@H](CN(C)Cc2ccc(Oc4ccccc4)cc2)O3)cc1	-25	10	x
C[C@H](CO)N1C[C@H](C)[C@H](CN(C)S(=O)(=O)c2ccc(C#N)cc2)Oc2ncc(C#CCN(C)C)cc2C1=O	0	-5	x
C[C@@H]1CCCCO[C@@H](CN(C)Cc2ccc(C(F)(F)F)cc2)[C@H](C)CN([C@@H](C)CO)C(=O)c2cc(NC(=O)Cc3ccccc3)ccc2O1	x	x	-1
C[C@@H]1CN([C@@H](C)CO)C(=O)Cc2cc(NC(=O)Nc3ccc(C(F)(F)F)cc3)ccc2O[C@H]1CN(C)Cc1ccc(Cl)c(Cl)c1	x	x	-1
C[C@H]1CN([C@@H](C)CO)C(=O)c2cccc(NC(=O)C3CC3)c2O[C@@H]1CN(C)Cc1ccc(Oc2ccccc2)cc1	-27	68*	x
C[C@@H]1CN([C@H](C)CO)C(=O)c2cccc(NC(=O)c3ccc(-c4nccs4)cc3)c2O[C@@H]1CN(C)Cc1ccc(C(F)(F)F)cc1	-23	44	1
C[C@H](CO)N1C[C@H](C)[C@H](CN(C)Cc2ccc3c(c2)OCO3)Oc2ncc(-c3ccc(F)cc3)cc2C1=O	x	19	0
